Published values collected from several papers.
Compare with care: the assays were run in different laboratories.
Target: Ephrin type-A receptor 7 (EPHA7, Homo sapiens, UniProt Q15375)

O=C(Nc1cnc(Oc2ccc(F)cc2)nc1)N1CCc2ncccc2[C@@H]1c1ccc(F)cc1
remaining binding (cell-free assay, competition with immobilised ligand; 1 µM): 88%

C=CC(=O)N1CCC(C(=O)NCC(=O)N2CCN(c3nc(-c4cnc(N)nc4C(F)F)nc(N4CCOCC4)n3)CC2)CC1
remaining binding (binding, competition with immobilised ligand; 1 µM): 100%

CCN1CCN(Cc2ccc(C(=O)Nc3ccc(C)c(Oc4ccc5c(c4)CC(=O)N5)c3)cc2C(F)(F)F)CC1
remaining binding (binding, competition with immobilised ligand; 1 µM): 89%

CN(c1nccc(-c2cnn3ncccc23)n1)C1CC1
remaining binding (binding; 1 µM): 100%

O=C(Nc1cccnn1)N1CCC(=Cc2cccc(Oc3ccc(C(F)(F)F)cn3)c2)CC1
remaining binding (cell-free assay, competition with immobilised ligand; 1 µM): 95%

Cc1cnc(Nc2ccc(C(=O)N3CCC(N4CCCC4)CC3)cc2)nc1-c1cc2ccccc2s1
remaining binding (binding, competition with immobilised ligand; 1 µM): 67%

CC1CCCN1c1nccc(-c2cnn3ncccc23)n1 (stereo not drawn)
remaining binding (binding; 1 µM): 99%

COc1ncc2cc3ccccc3nc2c1C#N
remaining binding (cell-free assay, competition with immobilised ligand; 5 µM): 95%

Cc1cnn2ncc(-c3ccnc(N(C)C)n3)c2c1
remaining binding (binding; 1 µM): 100%

CNC(=O)[C@@H]1CC[C@@H](n2c(-c3ccc4cnccc4c3)nc3ccc(C(=O)NCc4cccc(C(N)=O)c4)cc32)C1
remaining binding (binding, competition with immobilised ligand; 1 µM): 100%

CN(C)c1nccc(-c2cnc3ncccn23)n1
remaining binding (binding; 1 µM): 68%

O=C1NC(c2ccccn2)Sc2ccccc21 (stereo not drawn)
remaining binding (cell-free assay, competition with immobilised ligand; 1 µM): 72%

c1cnn2ncc(-c3ccnc(N4CCC45COC5)n3)c2c1
remaining binding (binding; 1 µM): 93%

Nc1ncc2c(n1)-c1c([nH]c3ccc(C#CC4CC4)cc13)CCCC2
remaining binding (binding, competition with immobilised ligand; 1 µM): 100%

N[C@@H]1CCN(c2nccc(-c3cnn4ncccc34)n2)C1
remaining binding (binding; 1 µM): 91%

CNC(=O)Nc1ccc2c(c1)[C@@]1(CC2)OC(=O)N(CC(=O)N(Cc2ccc(F)cc2)[C@@H](C)C(F)(F)F)C1=O
remaining binding (cell-free assay, competition with immobilised ligand; 1 µM): 100%

O=C(c1ccc(Nc2nccc(-c3cc4ccccc4s3)n2)cc1)N1CCC(N2CCCC2)CC1
remaining binding (binding, competition with immobilised ligand; 1 µM): 100%

CS(=O)(=O)N1CCCC(NC(=O)[C@H](CCC2CCCCC2)NC(=O)c2ccc(CNc3ncnc4c3nnn4-c3ccccc3)cc2)C1 (stereo partly drawn)
remaining binding (cell-free assay, competition with immobilised ligand; 0.1 µM): 98%

O=C(NCCCN1CCOCC1)c1ccc(Nc2nccc(-c3cc4ccccc4s3)n2)cc1
remaining binding (binding, competition with immobilised ligand; 1 µM): 100%

Cc1cc(-n2nc(Cc3cc(F)cc(C(F)(F)F)c3)nc2C)ccc1C(N)=O
remaining binding (cell-free assay, competition with immobilised ligand; 1 µM): 98%

O=C(Nc1c[nH]nc1C(=O)NC1CCNCC1)c1cc(F)cc(F)c1
remaining binding (binding, competition with immobilised ligand; 1 µM): 100%
